The text below walks through data of ChEMBL document CHEMBL4376838, “Discovery of Novel Celastrol Derivatives as Hsp90-Cdc37 Interaction Disruptors with Antitumor Activity” (J Med Chem, 2019).

The target of test [1] is T1, Hsp90 co-chaperone Cdc37 (Homo sapiens) (UniProt Q16543).
T1 sequence (whole entry): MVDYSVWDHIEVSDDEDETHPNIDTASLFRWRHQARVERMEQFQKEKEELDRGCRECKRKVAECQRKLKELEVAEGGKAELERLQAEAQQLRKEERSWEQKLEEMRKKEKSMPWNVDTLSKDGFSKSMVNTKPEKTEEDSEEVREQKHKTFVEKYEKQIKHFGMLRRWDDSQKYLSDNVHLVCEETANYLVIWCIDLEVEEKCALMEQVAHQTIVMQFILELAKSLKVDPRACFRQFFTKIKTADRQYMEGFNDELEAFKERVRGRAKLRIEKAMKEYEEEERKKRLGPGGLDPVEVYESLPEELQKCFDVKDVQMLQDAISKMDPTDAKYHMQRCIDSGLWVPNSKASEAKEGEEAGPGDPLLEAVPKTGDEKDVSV
The test is described as follows: Binding affinity to Cdc37 in human A549 cells assessed as inhibition of HSP90-Cdc37 interaction by measuring increase in BAX protein level at 1.25 to 5 uM incubated for 12 hrs by Western blot analysis. Format: cell-based. In short, it runs like this:
(§1)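 A549 cells (5×10^5 per 6 cm dish) were allowed to settle 12 h, then treated with DMSO or compound at the indicated concentrations for 12 h. Lysates were adjusted to 3 mg/ml protein by BCA and resolved on 10% SDS-PAGE, then Western blotted. β-actin or Hsp90 served as the loading control. Three separate experiments, mean ± SD.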
A general note: A western blot detects proteins with antibodies after separation by electrophoresis.

For test [2], the system named is A549. The test is described as follows: Antiproliferative activity against human A549 cells assessed as inhibition of cell growth incubated for 48 hrs by MTT assay. Format: functional, cell-based. The settings on record: A549, 48 h. An outline of the steps: (§2)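 MTT read-out. Cells seeded at 5.0 × 10⁴ cells/ml and cultured 24 h, then exposed to the drug over a range of concentrations for 48 h, with matching DMSO as control. MTT (5 mg/ml) added for 4 h, supernatant removed, formazan dissolved in DMSO, OD read at 570 nm. Run in triplicate, mean ± SD (n = 3).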
On the technique in general: Formazan colour is commonly taken as a measure of viable cells.

The subject of test [3] is A549. In words: Induction of mitochondrial membrane potential loss in human A549 cells assessed as cells with depolarized mitochondria by measuring increase in J-monomer green fluorescence intensity at 0.2 uM incubated for 24 hrs by JC1 staining based fluorescence microscopic method (reference value: 1.5%). Format: functional.
The test system of test [4] is A549. The test is described as follows: Induction of apoptosis in human A549 cells assessed as early apoptotic cells at 0.6 uM incubated for 48 hrs by Annexin V-FITC and PI staining based flow cytometric analysis (reference value: 0.5%). The format is functional. On the technique in general: Flow cytometry measures light scatter and fluorescence of single cells or particles in a stream.

The target in test [5] is T1, Hsp90 co-chaperone Cdc37 (Homo sapiens). In words: Binding affinity to Cdc37 in human A549 cells assessed as inhibition of HSP90-Cdc37 interaction by measuring decrease in Akt phosphorylation level incubated for 12 hrs by Western blot analysis. The format is cell-based. An outline of the steps:
as §1

Test [6] can be described thus: Binding affinity to DTT in DMSO-d6 with retention of CA moiety at 0.02 mmol incubated for 20 mins in ultrasound by 1H NMR-spectroscopic analysis.
The test system of a further test is HepG2. In words: Antiproliferative activity against human HepG2 cells assessed as inhibition of cell growth incubated for 48 hrs by MTT assay. Format: functional, cell-based. To be noted: HepG2, 48 h. An outline of the steps: as §2
In test [7] the target is T1, Hsp90 co-chaperone Cdc37 (Homo sapiens). In words: Binding affinity to Cdc37 in human A549 cells assessed as inhibition of HSP90-Cdc37 interaction by measuring decrease in Bcl2 protein level at 1.25 to 5 uM incubated for 12 hrs by Western blot analysis. The format is cell-based. An outline of the steps: as §1
The subject of test [8] is A549. In words: Induction of apoptosis in human A549 cells assessed as necrotic cells at 1.2 uM incubated for 48 hrs by Annexin V-FITC and PI staining based flow cytometric analysis (reference value: 1.0%). Format: functional. An outline of the steps:
(§3)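 A549 cells (4×10^5 per 6 cm dish) cultured 24 h, then treated 48 h with compound or DMSO. Cells gently harvested, washed twice in cold PBS, resuspended in binding buffer with Annexin V and PI, stained 15 min at room temperature in the dark, analysed by flow cytometry. Mean ± SD, n = 3.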

Test [9] relates to A549. The test is described as follows: Induction of apoptosis in human A549 cells assessed as late apoptotic cells at 1.2 uM incubated for 48 hrs by Annexin V-FITC and PI staining based flow cytometric analysis (reference value: 3.0%). Format: functional. In short, it runs like this:
as §3

Test [10] has as its system A549. In words: Induction of cell cycle arrest in human A549 cells assessed as accumulation at G1 phase at 0.2 uM incubated for 24 hrs by PI staining based flow cytometric analysis (reference value: 60.14%). The format is functional. An outline of the steps:
(§4)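 A549 cells (4×10^5 per 6 cm dish) were grown 24 h, then exposed to compound (0.2, 0.4, 0.8 μM) or DMSO for 24 h. Cells fixed in 75% ethanol at −20 °C for at least 12 h, treated with RNase A at 37 °C for 30 min, then stained with PI for 15 min in the dark. Analysed by flow cytometry, mean ± SD, n = 3.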

The subject of test [11] is A549. In words: Induction of cell cycle arrest in human A549 cells assessed as accumulation at S phase at 0.8 uM incubated for 24 hrs by PI staining based flow cytometric analysis (reference value: 27.59%). Format: functional. In short, it runs like this: as §4
The subject of test [12] is A549. The test is described as follows: Induction of cell cycle arrest in human A549 cells assessed as accumulation at G2 phase at 0.2 uM incubated for 24 hrs by PI staining based flow cytometric analysis (reference value: 19.37%). Format: functional. In short, it runs like this:
as §4

For test [13], the target named is T1, Hsp90 co-chaperone Cdc37 (Homo sapiens). In words: Binding affinity to Cdc37 in human A549 cells assessed as inhibition of HSP90-Cdc37 interaction by measuring decrease in Akt phosphorylation level at 5 uM incubated for 12 hrs by Western blot analysis. The format is cell-based. An outline of the steps:
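A549 cells seeded 5×10^5 per 6 cm dish, grown 12 h, then exposed to compound or DMSO for 12 h. Lysates adjusted to 3 mg/ml protein (BCA), run on 10% SDS-PAGE, immunoblotted for p-Akt and Cdk4. Band levels quantified against Hsp90 loading control. Three separate experiments, mean ± SD.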

The test system of test [14] is A549. The test is described as follows: Induction of apoptosis in human A549 cells assessed as viable cells at 0.3 uM incubated for 48 hrs by Annexin V-FITC and PI staining based flow cytometric analysis (reference value: 95.5%). Format: functional. The settings on record: A549, 48 h, read-out: Activity.
Test [15] concerns the target Heat shock protein HSP 90-alpha (Homo sapiens) (UniProt P07900). The test is described as follows: Inhibition of ATP binding to human HSP90 alpha at 5 to 10 uM preincubated for 30 mins followed by gamma phosphate-linked ATP sepharose addition and measured after 30 mins by ATP-binding sepharose assay based western blot analysis. In short, it runs like this: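 Purified human Hsp90α incubated on ice 30 min with compound or DMSO in 10 mM Tris-HCl pH 7.5, 50 mM KCl, 5 mM MgCl2, 2 mM DTT, 20 mM Na2MoO4, 0.01% NP-40. γ-phosphate-linked ATP-Sepharose then added, 30 min at 37 °C with frequent mixing. Resin washed and pelleted, bound Hsp90α detected by SDS-PAGE/Western blot.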

The test system of test [16] is A549. The test is described as follows: Induction of cell cycle arrest in human A549 cells assessed as accumulation at G1 phase at 0.8 uM incubated for 24 hrs by PI staining based flow cytometric analysis (reference value: 60.14%). The format is functional. In short, it runs like this: as §4

Molecules are shown by their SMILES. pIC50: −log10 of the molar value. Calls of active or inactive are those of the source. The rule behind the calls is not given here.

As for `CC1=C(O)C(=O)C=C2C1=CC=C1[C@@]2(C)CC[C@@]2(C)[C@@H]3C[C@](C)(C(=O)OCCCOC(=O)/C=C(\C#N)c4ccc(F)cc4)CC[C@]3(C)CC[C@]12C`, the inhibition result in test [1], in test [7] and in [13] was “Active” throughout. For the same compound, the pIC50 (commonly the IC50 on a negative log10 scale, so that one unit is a factor of ten) is 6.39 with A549 [2] and 6.03 in the test on HepG2. Besides, the Activity in the test on A549 [3] is given as 15.7%; in the test on A549 [4], 5.9%; with A549 [8], 8.2%; in the test with A549 [9], 25.2%; in the test on A549 [10], 64.36%; with A549 [11], 23.85%. Also, the values for the Activity in the test on A549 [12] and in the test on A549 [16] were 16.78% and 70.49%, respectively. In addition, in test [5], the inhibition entry is “Dose-dependent effect”. In addition, the result in test [6] was Active. For the same compound, the viability at 0.3 µM in the test with A549 [14] worked out at 85.2%. In test [15], the inhibition entry is “inactive”.
